ChEMBL document CHEMBL1921709, “Synthesis and activity of new macrolones: conjugates between 6(7)-(2'-aminoethyl)-amino-1-cyclopropyl-3-carboxylic acid (2'-hydroxyethyl) amides and 4″-propenoyl-azithromycin” (2011)
Converted amounts (≈) assume the structure as drawn.

Tests used:
Assay type in all cases: functional
[1] = system: Streptococcus pneumoniae; test: Antibacterial activity against constitutive macrolide, lincosamide, streptogramin-resistant Streptococcus pneumoniae 58 spain by broth microdilution method
Outline: (§1)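 CLSI broth microdilution MIC with automated double dilutions of compound. The medium was supplemented with 5% horse serum in place of lysed blood. Bacteria were pre-grown on appropriate agar plates.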

[2] = system: Staphylococcus aureus; test: Antibacterial activity against constitutive macrolide, lincosamide, streptogramin-resistant Staphylococcus aureus PK2 by broth microdilution method
Outline: (§2)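 Standard CLSI broth microdilution MIC test with automated double dilutions of compound. Bacteria were pre-grown on appropriate agar plates.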

[3] = system: Staphylococcus aureus; test: Antibacterial activity against efflux-mediated macrolide-resistant Staphylococcus aureus PK1 by broth microdilution method; outline: as §2
[4] = system: Haemophilus influenzae; test: Antibacterial activity against Haemophilus influenzae ATCC 49247 by broth microdilution method
Outline: (§3)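 Broth microdilution following CLSI guidelines, using two-fold serial dilutions of compound. Bacteria were first grown on appropriate agar plates. Read-out is growth inhibition, reported as MIC.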

[5] = system: Streptococcus pyogenes; test: Antibacterial activity against efflux-mediated macrolide-resistant Streptococcus pyogenes Finland 2 by broth microdilution method; outline: as §1
[6] = system: Streptococcus pyogenes; test: Antibacterial activity against constitutive macrolide, lincosamide, streptogramin-resistant Streptococcus pyogenes 166 GR-Micro by broth microdilution method; outline: as §1
[7] = system: Streptococcus pyogenes; test: Antibacterial activity against erythromycin-sensitive Streptococcus pyogenes 3565 by broth microdilution method
Outline: (§4)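 Broth microdilution following CLSI guidelines, except that 5% horse serum replaced lysed blood in the Streptococcus medium. Two-fold serial dilutions of compound were used. Bacteria were first grown on appropriate agar plates. Read-out is growth inhibition, reported as MIC.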

[8] = system: Streptococcus pneumoniae; test: Antibacterial activity against efflux-mediated macrolide-resistant Streptococcus pneumoniae Ci137 by broth microdilution method; outline: as §1
[9] = system: Staphylococcus aureus; test: Antibacterial activity against erythromycin-sensitive Staphylococcus aureus ATCC 13709 by broth microdilution method; outline: as §3
[10] = system: Streptococcus pneumoniae; test: Antibacterial activity against inducible macrolide-resistant, constitutive lincosamide and streptogramin-resistant Streptococcus pneumoniae 134 GR M by broth microdilution method; outline: as §1
[11] = system: Streptococcus pneumoniae; test: Antibacterial activity against erythromycin-sensitive Streptococcus pneumoniae SP 030 by broth microdilution method; outline: as §4
[12] = system: Moraxella catarrhalis; test: Antibacterial activity against Moraxella catarrhalis ATCC 23246 by broth microdilution method; outline: as §3
[13] = system: Streptococcus pyogenes; test: Antibacterial activity against inducible macrolide-lincosamide-streptogramin B resistant Streptococcus pyogenes Finland 11 by broth microdilution method; outline: as §1
[14] = system: Staphylococcus aureus; test: Antibacterial activity against inducible macrolide, lincosamide and streptogramin B-resistant Staphylococcus aureus 90256/97 by broth microdilution method; outline: as §2

Row | Compound | MIC [1] [µg/mL] | MIC [2] [µg/mL] | MIC [3] [µg/mL] | MIC [4] [µg/mL] | MIC [5] [µg/mL] | MIC [6] [µg/mL] | MIC [7] [µg/mL] | MIC [8] [µg/mL] | MIC [9] [µg/mL] | MIC [10] [µg/mL] | MIC [11] [µg/mL] | MIC [12] [µg/mL] | MIC [13] [µg/mL] | MIC [14] [µg/mL]
1 | CC[C@H]1OC(=O)[C@H](C)[C@@H](O[C@H]2C[C@@](C)(OC)[C@@H](OC(=O)CCNCCNc3cc4c(cc3F)c(=O)c(C(=O)NCCO)cn4C3CC3)[C@H](C)O2)[C@H](C)[C@@H](O[C@@H]2O[C@H](C)C[C@H](N(C)C)[C@H]2O)[C@](C)(O)C[C@@H](C)CN(C)[C@H](C)[C@@H](O)[C@]1(C)O | 32 (≈ 27.8 µM) | > 64 | > 64 | 4 (≈ 3.47 µM) | 16 (≈ 13.9 µM) | > 64 | ≤ 0.125 | 4 (≈ 3.47 µM) | 4 (≈ 3.47 µM) | 64 (≈ 55.6 µM) | ≤ 0.125 | 0.5 (≈ 0.434 µM) | 4 (≈ 3.47 µM) | > 64
2 | CC[C@H]1OC(=O)[C@H](C)[C@@H](O[C@H]2C[C@@](C)(OC)[C@@H](OC(=O)CCNCCNc3ccc4c(c3)c(=O)c(C(=O)NCCO)cn4C3CC3)[C@H](C)O2)[C@H](C)[C@@H](O[C@@H]2O[C@H](C)C[C@H](N(C)C)[C@H]2O)[C@](C)(O)C[C@@H](C)CN(C)[C@H](C)[C@@H](O)[C@]1(C)O | > 64 | > 64 | > 64 | 8 (≈ 7.06 µM) | 16 (≈ 14.1 µM) | > 64 | 0.25 (≈ 0.221 µM) | 4 (≈ 3.53 µM) | 4 (≈ 3.53 µM) | 32 (≈ 28.2 µM) | ≤ 0.125 | 0.5 (≈ 0.441 µM) | 4 (≈ 3.53 µM) | > 64
3 | COC(=O)c1cn(C2CC2)c2cc(NCCNC(=O)OC(C)(C)C)c(F)cc2c1=O | > 64 | > 64 | > 64 | > 64 | > 64 | > 64 | > 64 | > 64 | > 64 | > 64 | > 64 | 8 (≈ 19.1 µM) | > 64 | > 64
4 | COC(=O)c1cn(C2CC2)c2cc(Cl)c(NCCNC(=O)OC(C)(C)C)cc2c1=O | > 64 | > 64 | > 64 | > 64 | > 64 | > 64 | > 64 | > 64 | > 64 | > 64 | > 64 | > 64 | > 64 | > 64
5 | CC(C)(C)OC(=O)NCCNc1cc2c(=O)c(C(=O)NCCO)cn(C3CC3)c2cc1Cl | > 64 | > 64 | > 64 | > 64 | > 64 | > 64 | 64 (≈ 138 µM) | > 64 | > 64 | > 64 | 16 (≈ 34.4 µM) | 32 (≈ 68.8 µM) | > 64 | > 64
6 | CC[C@H]1OC(=O)[C@H](C)[C@@H](O[C@H]2C[C@@](C)(OC)[C@@H](OC(=O)CCN(C)CCNc3cc4c(=O)c(C(=O)NCCO)cn(C5CC5)c4cc3Cl)[C@H](C)O2)[C@H](C)[C@@H](O[C@@H]2O[C@H](C)C[C@H](N(C)C)[C@H]2O)[C@](C)(O)C[C@@H](C)CN(C)[C@H](C)[C@@H](O)[C@]1(C)O | 32 (≈ 27.1 µM) | > 64 | 32 (≈ 27.1 µM) | 4 (≈ 3.38 µM) | 2 (≈ 1.69 µM) | > 64 | ≤ 0.125 | 0.5 (≈ 0.423 µM) | 2 (≈ 1.69 µM) | 4 (≈ 3.38 µM) | ≤ 0.125 | 1 (≈ 0.846 µM) | 2 (≈ 1.69 µM) | > 64
7 | CC(C)(C)OC(=O)NCCNc1cc2c(cc1F)c(=O)c(C(=O)NCCO)cn2C1CC1 | > 64 | > 64 | > 64 | > 64 | > 64 | > 64 | 16 (≈ 35.7 µM) | > 64 | 64 (≈ 143 µM) | > 64 | 16 (≈ 35.7 µM) | 16 (≈ 35.7 µM) | > 64 | > 64
